These results are taken from PMC4436074 (mBio, 2015).

Structures can show the parent of a compound that is named as a salt. Where two headings read alike, the source gives them in different places.

In one test the test system is RopB. The experiment in a line: PspeB-luxAB reporter, NZ131. Type of test: cell-based, S. pyogenes. The conditions noted are these: C medium; 10 µM CsA or valspodar; 300 mM NaCl. In a few lines:
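PspeB-luxAB reporter (speB upstream region–luxAB, integrated) grown in C medium to exponential phase (OD600 0.1). Test compound added at 10 µM; 300 mM NaCl used as the suppressing condition. Decanal vapour supplied; 37°C with shaking. OD600 and luminescence read every 15 min for 8 h; relative luminescence taken as maximum cps/OD600.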

The next test concerns Rgg3. The class given is binding, Streptococcus pyogenes. The conditions noted are these: HTS, duplicate; 0.1 µl of 10 mM compound in 30 µl; 180 nM His6-Sumo-Rgg3, 10 nM FITC-SHP2-C8. In a few lines: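 Approved-drug library (1,280 compounds, DMSO stocks) pinned into assay mix of 1× PBS, 0.1 mg/ml BSA, 0.01% Triton X-100 and 5 mM DTT. Plates were shaken 20 s, then held 15 min at room temperature, and polarization was read at ex 485/em 535 nm. Each plate had 32 DMSO negative-control wells and 32 unlabeled SHP2-C8 (1 mM stock) positive-control wells. % inhibition was scaled between the per-plate control means, and plate Z′ was computed.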

Test [1] deals with T1, ComR (Streptococcus mutans serotype c, UniProt Q8DWI6).
T1 sequence (Q8DWI6 1-304): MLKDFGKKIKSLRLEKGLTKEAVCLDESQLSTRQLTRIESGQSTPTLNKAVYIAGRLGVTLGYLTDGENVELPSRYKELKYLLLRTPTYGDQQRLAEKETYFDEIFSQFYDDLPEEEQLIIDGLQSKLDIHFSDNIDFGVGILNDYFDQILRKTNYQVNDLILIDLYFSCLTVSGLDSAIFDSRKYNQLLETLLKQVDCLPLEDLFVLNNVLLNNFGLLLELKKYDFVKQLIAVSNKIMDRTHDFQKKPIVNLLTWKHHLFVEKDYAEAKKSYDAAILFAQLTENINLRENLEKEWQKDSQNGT
Type of test: binding, S. mutans. Conditions: read-out: ComR Avg % inhibition.

Test [2] has as its system Rgg2/3-regulated promoter Pshp2-luxAB (BNL148). The experiment in a line: Pshp2-luxAB luciferase reporter assay, strain BNL148, sSHP2-C8 induced. Type of test: cell-based, S. pyogenes. Conditions: for inhibition of SHP-induced light production (transcription): 10 µM compound with 10 nM SHP2-C8, BNL148; for IC50: Streptococcus pyogenes.
For the next test, the system named is S. pyogenes cultures. The experiment in a line: Bacterial growth curves. The conditions noted are these: 10 µM compound with 10 nM sSHP2-C8, 37°C. Type of test: cell-based. In a few lines: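 S. pyogenes grown at 37°C in chemically defined medium (CDM) to OD600 0.1, then given 10 nM SHP2-C8 alone or with 10 µM test compound. OD600 read every 30 min for 8 h.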

A further test relates to Rgg2. The experiment in a line: Pshp2-luxAB luciferase reporter assay, Δrgg3 strain BNL178. The class given is cell-based, S. pyogenes. In a few lines: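 Pshp2-luxAB reporter strains grown in CDM to exponential phase (OD600 0.1). Cultures dispensed into wells with 10 nM SHP2-C8 alone or with test compound: 10 µM for the Δrgg3 strain BNL178, 5 µM CsA for the other strains. Decanal (1% in mineral oil) supplied as vapour; plate sealed and shaken continuously at 37°C. OD600 and luminescence read every 15 min for 8 h; relative luminescence taken as maximum cps/OD600.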

Test [3] deals with ComR-XIP QS system, PsigX-luxAB. The experiment in a line: PsigX-luxAB reporter. Type of test: cell-based, S. pyogenes. The conditions noted are these: 10 µM compound, 100 nM XIP, MGAS315(pWAR200). The method in brief:
(§1)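 PsigX-luxAB reporter strains grown in CDM to OD600 0.1 and incubated with 10 µM test compound plus 100 nM XIP. Decanal (1% in mineral oil) supplied as vapour; sealed plate shaken at 37°C. OD600 and luminescence read every 15 min for 8 h; relative luminescence taken as maximum cps/OD600.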

Test [4] has the same test system. The test is described as follows: PsigX-luxAB reporter. Conditions: 10 µM compound, 100 nM XIP, UA159(pWAR304). Type of test: cell-based, S. mutans. In a few lines:
as §1

Test [5] concerns S. pyogenes strain NZ131 biofilm. The test is described as follows: SHP-dependent biofilm assay, crystal violet staining, strain NZ131. The class given is cell-based. Conditions: 10 nM SHP2-C8, 20 h. The method in brief:
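NZ131 grown overnight in THY at 30°C, diluted 1:100 into CDM, grown at 37°C to late exponential phase, back-diluted to OD600 0.02 in CDM with 10 nM SHP2-C8 and 2-fold dilutions of test compound (5 to 0.156 µM); 0.1% DMSO controls. At OD600 ~0.1 plated in duplicate, 20 h at 37°C, 5% CO2. Saline wash, dry-fixed, 0.2% crystal violet, A595; ≥3 independent experiments, standard errors.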

For test [6], the system named is Rgg-SHP quorum-sensing pathway, Pshp-luxAB. The experiment in a line: Pshp-luxAB reporter in S. agalactiae A909. Type of test: cell-based. The conditions noted are these: S. agalactiae (GBS), 5 µM antagonist. In a few lines:
(§2)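 Reporter strains carry shp-promoter–luxAB fusions on a pLZ12-spec plasmid: Pshp1520 in GBS A909, Pshp2 in GGS, Pshp3 in S. porcinus. S. porcinus was given synthetic SHP. Strains grown in CDM to OD600 0.1 and exposed to 5 µM antagonist. Decanal (1% in mineral oil) supplied as vapour. OD600 and luminescence read at 37°C every 15 min for 8 h; relative luminescence taken as maximum cps/OD600.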

Test [7] shares this test system. The test is described as follows: Pshp-luxAB reporter in S. dysgalactiae GGS-LT1. The class given is cell-based. The conditions noted are these: 5 µM antagonist. In a few lines:
as §2

For test [8] the test system is unchanged. The test is described as follows: Pshp-luxAB reporter in S. porcinus NCTC 10999. The class given is cell-based. Conditions: 5 µM antagonist. In a few lines:
as §2

In test [9] the target is T1, ComR. The class given is binding, S. mutans. Conditions: competition with FITC-XIP.
The target of another test is FITC-XIP (S. mutans). The test is described as follows: fluorescence polarisation.
For test [10], the target named is FITC-SHP2-C8 (Streptococcus pyogenes). The test is described as follows: fluorescence polarisation.
Test [11] has as its target His6-SUMO-Rgg3 (Streptococcus pyogenes). The test is described as follows: fluorescence polarisation.
[12] abbreviates: read-out: IC50, luciferase assay dose-response.

`[Cl-].[Na+]` [NaCl]: in the test with RopB, the “effect on activation of PspeB (luciferase activity)” value is “abolished luciferase activity”.

On to `CCCc1nc(C(C)(C)O)c(C(=O)O)n1Cc1ccc(-c2ccccc2-c2nnn[nH]2)cc1` [Olmesartan], for which, in the test with Rgg3, the “Rgg3 Avg % inhibition” value is on record as 73%. In addition, the inhibition at ComR [1] is 1%. Also, in test [2], the “inhibition of SHP-induced light production (transcription)” value (“inhibition … (transcription)” below) is recorded as “less than 50%”.

On to `CC(C)(C)NC(=O)[C@@H]1C[C@@H]2CCCC[C@@H]2CN1C[C@@H](O)[C@H](Cc1ccccc1)NC(=O)[C@H](CC(N)=O)NC(=O)c1ccc2ccccc2n1` [Saquinavir mesylate], for which the “Rgg3 Avg % inhibition” value with Rgg3 was 84%. Moreover, on ComR [1], the inhibition was found to be 13%. In addition, the IC50 in [2] (setting [12]) is more than 10000 nM.

`CCC(C)(C)C(=O)O[C@H]1C[C@@H](C)C=C2C=C[C@H](C)[C@H](CC[C@@H]3C[C@@H](O)CC(=O)O3)[C@H]21` [Simvastatin]: the “Rgg3 Avg % inhibition” value in the test on Rgg3 amounted to 85%. Besides, the inhibition on ComR [1] is 10%. For the same molecule, in test [2], the “inhibition … (transcription)” value is given as “less than 50%”. For the same molecule, in test [2] (setting [12]), the IC50 was more than 10000 nM. Moreover, the “effect on culture growth” value in the test on S. pyogenes cultures is “inhibited culture growth”.

Regarding `CCCc1nc2c(C)cc(-c3nc4ccccc4n3C)cc2n1Cc1ccc(-c2ccccc2C(=O)O)cc1` [Telmisartan], the “Rgg3 Avg % inhibition” value in the test with Rgg3 was found to be 99%. Further, at ComR [1], the inhibition worked out at 3%. In [2], the “inhibition … (transcription)” value is “less than 50%”.

As to `C/C=C/C[C@@H](C)C(=O)[C@H]1C(=O)N[C@@H](C(C)C)C(=O)N(C)CC(=O)N(C)[C@@H](CC(C)C)C(=O)N[C@@H](C(C)C)C(=O)N(C)[C@@H](CC(C)C)C(=O)N[C@@H](C)C(=O)N[C@H](C)C(=O)N(C)[C@@H](CC(C)C)C(=O)N(C)[C@@H](CC(C)C)C(=O)N(C)[C@@H](C(C)C)C(=O)N1C` [Valspodar, [3′-keto-Bmt1-Val2]-cyclosporine], in [2], the “inhibition … (transcription)” value is “completely abolished light production”. For the same molecule, the concentration for half-maximal inhibition (IC50) in [2] (read-out: IC50 (nM), luciferase assay dose-response) came to 252 nM; in test [2] (setting [12]), 500 nM. For the same molecule, in the test on Rgg2, the “inhibition of transcription in strain with only Rgg2 present” value is listed as “effective at inhibiting transcription”. The “effect on culture growth” value in the test with S. pyogenes cultures was “do not display toxic effects on GAS growth”. For the same molecule, the “effect on light production of PsigX-luxAB” value in test [3] and in test [4] was “not affected” each time. The “effect on activation of PspeB (luciferase activity)” value in the test with RopB is recorded as “unable to block activation of PspeB”. The “concentration sufficient to prevent SHP-dependent biofilm development” value in test [5] turned out to be 0.312 µM. Further, the “fold inhibition of light production” value in test [6] is recorded as “at least 5 fold”; in [7], “at least 5 fold”; in [8] (S. porcinus (GES), sSHP stimulated), “at least 5 fold”. In test [8] (S. porcinus), the “effect on the S. porcinus strain (in words)” value is given as “only a moderate effect”. Also, the “binding to ComR” value on ComR [9] is “did not bind to ComR”.

In the test with FITC-XIP (S. mutans), His6-ComR (S. mutans UA159) (receptor) showed a Kd of 1000 nM.

In turn, His6-SUMO-Rgg3 (receptor) gave a Kd in test [10] of 160 nM.

B1: SHP2-C8 (unlabeled synthetic peptide) (peptide)
peptide: DILIIVGG
B1 showed an equilibrium dissociation constant (Kd) in test [11] of 220 nM.
